Sampled rows, rich in hits. Any-hit rate of the full collection: about 5.3%.
Rev-RRE block: inhibitors of HIV-1 Rev-RRE RNA interaction; inhibition, % at 8 µM; Rev peptide-RRE RNA binding, FRET; actives 0.79% (n = 97,000);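 active = inhibition above the screen-wide mean plus 3 SD, cut at about 35% in these data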
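Material: labelled RRE RNA duplex and labelled Rev peptide / Buffer or medium: HEPES pH 7.5 salt buffer with EDTA / Compound dosing: single point, 8 µM final nominal compound concentration / Benchmarks: DMSO low control, neomycin B high control / Timing: 5 min preincubation and 15 min binding, 25 °C / Technique: FRET fluorescence readout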
Plk1 PBD FP: blocks phosphopeptide binding to human Plk1 polo box domain; Plk1 PBD phosphopeptide binding, fluorescence polarization; inhibition, %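 (tested at about 20 µM)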; AID 693; actives 0.13% (n = 97,000); in the data active = inhibition above about 34%, passing the limit was not always enough
EphB4 antag: EphB4-ephrin-B2 interaction antagonism; P54760; EphB4 LBD / TNYL-RAW-Alexa532 peptide, fluorescence polarization; inhibition, % at 7 µM; actives 0.15% (n = 97,000);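 active = inhibition above the screen-wide mean inhibition plus 3 SD, cut at about 15% in these data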
Cav3 T inh: blocks human Cav3.2 T-type calcium channel | AID 449739 | O95180 | actives 4% (n = 100,000) | Cav3.2-expressing cells, Fluo-4 calcium fluorescence FDSS; hits give low values | B-score at 10 µM;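 active = single-dose well whose peak fluorescence ratio is a statistical outlier from its plate by either plate-standardised score or position-corrected B-score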
FAK blocker: blocks human focal adhesion kinase activity | Q05397 | biochemical FAK kinase activity assay | inhibition, %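 (tested at 7 µM)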 | actives 0.84% (n = 97,000) | AID 727; in the data active = inhibition above about 19%
Target sequence (Q05397 whole entry, looked up): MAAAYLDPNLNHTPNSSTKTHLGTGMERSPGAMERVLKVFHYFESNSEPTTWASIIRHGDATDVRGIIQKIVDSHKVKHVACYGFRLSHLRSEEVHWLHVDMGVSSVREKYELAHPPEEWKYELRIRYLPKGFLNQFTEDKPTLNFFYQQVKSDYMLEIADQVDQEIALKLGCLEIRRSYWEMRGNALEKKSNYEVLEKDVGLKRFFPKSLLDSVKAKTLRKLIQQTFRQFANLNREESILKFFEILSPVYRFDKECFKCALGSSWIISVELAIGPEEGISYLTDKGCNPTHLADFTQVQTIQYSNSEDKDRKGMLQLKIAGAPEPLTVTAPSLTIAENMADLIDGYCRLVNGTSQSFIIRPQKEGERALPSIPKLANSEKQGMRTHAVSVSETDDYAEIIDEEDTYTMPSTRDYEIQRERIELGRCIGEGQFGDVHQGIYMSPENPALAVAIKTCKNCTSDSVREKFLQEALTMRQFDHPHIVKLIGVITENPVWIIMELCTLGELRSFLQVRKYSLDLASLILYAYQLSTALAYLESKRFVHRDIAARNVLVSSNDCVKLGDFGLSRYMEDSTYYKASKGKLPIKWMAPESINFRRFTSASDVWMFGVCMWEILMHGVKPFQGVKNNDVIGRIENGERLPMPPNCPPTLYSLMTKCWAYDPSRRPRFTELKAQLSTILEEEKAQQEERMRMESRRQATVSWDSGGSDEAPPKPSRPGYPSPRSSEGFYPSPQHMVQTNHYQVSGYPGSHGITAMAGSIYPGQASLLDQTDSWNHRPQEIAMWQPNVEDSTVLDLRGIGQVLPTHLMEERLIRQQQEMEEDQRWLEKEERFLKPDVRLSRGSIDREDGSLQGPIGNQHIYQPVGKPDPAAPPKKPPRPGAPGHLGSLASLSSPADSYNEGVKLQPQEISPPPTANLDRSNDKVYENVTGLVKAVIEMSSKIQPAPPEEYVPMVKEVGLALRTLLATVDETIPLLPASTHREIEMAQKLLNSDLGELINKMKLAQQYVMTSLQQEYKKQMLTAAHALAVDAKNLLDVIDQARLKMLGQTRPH
PLK1 inh: PLK1 (human) kinase inhibition | P53350 | recombinant PLK1 kinase, TR-FRET peptide phosphorylation | inhibition, % at 10 µM | actives 0.53% (n = 97,000) | AID 619;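 active = inhibition of 50% or more in the single-concentration screen; inactive = inhibition below 50%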
Large screens that a line does not name were inactive; [ ] = remark or other dose.

O=C1N/C(=C\c2ccc(O)cc2)C(=O)c2ccccc21	Rev-RRE block 68.7
C#Cc1ccc([C@@H]2C=C(C(=O)N3CCOCC3)O[C@H](OCc3ccc(CO)cc3)C2)cc1	none (no result: Rev-RRE block, Plk1 PBD FP, EphB4 antag, FAK blocker, PLK1 inh)
C#Cc1ccc([C@H]2C=C(C(=O)NCc3ccccc3)O[C@@H](OCc3ccc(CO)cc3)C2)cc1	none (no result: Rev-RRE block, Plk1 PBD FP, EphB4 antag, FAK blocker, PLK1 inh)
CC(=O)c1ccc(OCC(O)CN2CCN(Cc3ccccc3)CC2)cc1 (centres undefined)	PLK1 inh 65
CCOC(=O)c1c(CN2CCN(Cc3ccccc3)CC2)n(C)c2cc(Br)c(OC)cc12	Cav3 T inh -6.97
CC(C)CCN1CC(C(=O)NCc2ccccc2)CC1=O (centres undefined)	Cav3 T inh -5.26
COc1ccc(C(=O)OCC(=O)NCc2ccco2)cc1S(=O)(=O)N1CCN(c2cccc(Cl)c2)CC1	Cav3 T inh -7.4
CCCC(C)NC(=O)c1nc(-c2ccccc2)n(-c2ccccc2)n1 (centres undefined)	Cav3 T inh -4.9
CCOc1cc(C)c(Cl)cc1S(=O)(=O)n1cnc2ccccc21	Cav3 T inh -5.67
Cc1cc(NC(=O)CSc2nc3sc(C)c(C)c3c(=O)n2C2CCCC2)no1	none
O=c1oc2c3c4c(cc2c(C(F)(F)F)c1CCN1CCOCC1)CCCN4CCC3	Rev-RRE block 113.3[fluorescence artefact?], Cav3 T inh -6.62
COc1ccc(OC)c(C(=O)c2coc3ccc(O)cc23)c1	Cav3 T inh -4.68
O=C(c1cc2ccccc2oc1=O)N(Cc1ccc2c(c1)OCO2)Cc1ccco1	none
Cc1ccc(N(CC(=O)N/N=C/c2ccc(OC3CSC3)cc2)S(=O)(=O)c2ccccc2)cc1	Cav3 T inh -2.71
COC(=O)c1cc(OC)c(OC)cc1NC(=O)c1cc(C)on1	none (no result: Cav3 T inh)
Cc1cc(C)n(S(=O)(=O)c2cccc(Cl)c2Cl)n1	none
Cc1cccc(NS(=O)(=O)c2cccc3nsnc23)c1	none
COc1cc(C(c2nnnn2C(C)(C)C)N2CCN(c3nc4ccccc4s3)CC2)ccc1O (centres undefined)	none
CCCCCSc1nnc(-c2cc(Br)ccc2N)c(=O)[nH]1	Cav3 T inh -5.03
C=CCn1c(SCC(=O)c2cc(C)n(C(C)COC)c2C)nc2sc(C)c(C)c2c1=O (centres undefined)	none
COc1cccc(N2CCN(Cc3nc(N)nc(Nc4ccccc4)n3)CC2)c1	none
CCCn1c(CN(Cc2ccccc2)Cc2ccccc2)nc2c1c(=O)n(C)c(=O)n2C	Cav3 T inh -4.36 (no result: Rev-RRE block, Plk1 PBD FP, EphB4 antag, FAK blocker, PLK1 inh)
CC(C)OC(=O)CSc1nnc(CNc2ccc(Cl)cc2)n1Cc1ccccc1	Cav3 T inh -6.67
CCCSc1nnc(-c2ccccc2N)c(=O)[nH]1	none (no result: Rev-RRE block, Plk1 PBD FP, EphB4 antag, FAK blocker, PLK1 inh)
Cc1nnc2sc(-c3ccc(NC(=O)c4ccc(-c5ccc(Br)cc5)o4)cc3)nn12	FAK blocker 21 (no result: Cav3 T inh)
O=C1NCN(c2ccccc2)C12CCN(c1nnnn1-c1ccccc1)CC2	none
Cc1ccc2[nH]c3c(c2c1)CN(C(=O)CN1CC(C)OC(C)C1)CC3 (centres undefined)	Rev-RRE block 61.2
O=S1(=O)c2cccc3cccc(c23)N1Cc1nnc(-c2ccccc2Br)o1	EphB4 antag 16
Cc1cc(C2C(C#N)=C(N)SC(N)=C2C#N)c(C)s1	Rev-RRE block 83.3[fluorescence artefact?] (no result: Cav3 T inh)
Cc1cccc(N2CCN(C(c3cccs3)c3nnnn3C(C)(C)C)CC2)c1C (centres undefined)	Cav3 T inh -6.4
C/C(=N/NC(=O)c1cc2ccccc2cc1O)C1C(=O)c2ccccc2C1=O	Cav3 T inh -5.91
C#Cc1ccc([C@H]2C=C(C(=O)N3CCOCC3)O[C@@H](OCC)[C@@H]2CCCO)cc1	none (no result: Rev-RRE block, Plk1 PBD FP, EphB4 antag, FAK blocker, PLK1 inh)
COC(=O)C1=C(C(=O)OC)[C@@H]2Nc3ccccc3[C@@]23C[C@@H](C(=O)OC)N(C(C)=O)C3=N1	none (no result: Rev-RRE block, Plk1 PBD FP, EphB4 antag, FAK blocker, PLK1 inh)
O=C(CN1CCC(C(=O)c2ccc(F)cc2)CC1)Nc1ccc(F)cc1	Cav3 T inh -5.4
O=C(O)/C(=C\c1ccco1)NC(=O)c1cccc2ccccc12	EphB4 antag 17
NC(=O)C1CCN(C(=O)c2ccc(NC3=NC4CS(=O)(=O)CC4S3)cc2)CC1 (centres undefined)	none
CCn1c(=S)sc2c(=O)[nH]c(C)nc21	PLK1 inh 58
CC(C)=CCc1c(O)cc(O)c2c(=O)c3c(CC=C(C)C)c(O)ccc3oc12	none (no result: Rev-RRE block, Plk1 PBD FP, EphB4 antag, FAK blocker, PLK1 inh)
O=C(Nc1cccc(NC(=O)c2ccc(-c3ccc(Br)cc3)o2)c1)c1ccccc1	Cav3 T inh -6.1
O=C1CC(N(CCc2ccccc2)C(=S)Nc2cc(Cl)ccc2Cl)C(=O)N1c1c(Cl)cccc1Cl (centres undefined)	Cav3 T inh -2.62
CSc1ccc(/C=N/NC(=O)c2cccc(O)c2)cc1	none
O=C(Cn1nc(Cc2cccnc2)c2ccccc2c1=O)N1CCN(C(=O)c2ccco2)CC1	PLK1 inh 61
N#Cc1ccc(CSc2nnc(COc3ccccc3)n2-c2ccccc2)cc1	none
Cc1ccc(C)c(S(=O)(=O)Nc2ccc3scnc3c2)c1	Cav3 T inh -4.57
O=S1(=O)CCOC[C@H](Cc2ccccc2)N1Cc1ccc(Cl)cc1	none (no result: Rev-RRE block, Plk1 PBD FP, EphB4 antag, FAK blocker, PLK1 inh)
O=S(=O)(NCCCCCNS(=O)(=O)c1ccccc1)c1ccccc1	none
Cc1c(NC(=O)CC(=O)Nc2c(C)n(C)n(-c3ccccc3)c2=O)c(=O)n(-c2ccccc2)n1C	none
O=C(CSc1ncn(-c2ccccc2)n1)Nc1nc2c(s1)CCCC2	Cav3 T inh -4.24
NCCCC[C@H]1CNC(=O)C(=O)N1CCC12CC3CC(CC(C3)C1)C2	none (no result: Rev-RRE block, Plk1 PBD FP, EphB4 antag, FAK blocker, PLK1 inh)
Cc1ccc2[nH]c3c(c2c1)CN(C(=O)CN1CCSCC1)CC3	Rev-RRE block 36.3
CCOc1ccc(N(C(C)C(=O)N/N=C(\C)c2cccc(NC(=O)c3ccccc3)c2)S(C)(=O)=O)cc1 (centres undefined)	Cav3 T inh -10.3
COc1ccccc1NC(=O)Cn1nc(-c2ccc(Cl)cc2)c2ccccc2c1=O	Cav3 T inh -4.67
CCO[C@@H]1OC(C(=O)NCc2ccccc2)=C[C@H](c2cn(C(C)=O)c3ccccc23)[C@H]1CCCO	none (no result: Rev-RRE block, Plk1 PBD FP, EphB4 antag, FAK blocker, PLK1 inh)
C[C@H](NC(=O)c1ccccc1Cl)C(=O)OC(C(=O)Nc1cc(C(F)(F)F)ccc1Cl)c1ccccc1 (some centres undefined)	Cav3 T inh -8.4
O=C(O)CCn1cnc2ccccc2c1=O	none
O=C(CN(CC1CCCO1)C(=O)CNS(=O)(=O)c1ccc(Cl)cc1)NCC1CCCO1 (centres undefined)	none
O=c1c2nnn(-c3ccccc3)c2ncn1C/C=C/c1ccccc1	none (no result: Rev-RRE block, Plk1 PBD FP, EphB4 antag, FAK blocker, PLK1 inh)
O=S(=O)(NCCCCCNS(=O)(=O)c1ccc(F)cc1)c1ccc(F)cc1	Cav3 T inh -5.8
c1coc(CNc2c3c(nc4ccccc24)CCC3)c1	Rev-RRE block 36
Cc1csc(NC(=O)c2nc(-c3ccccc3)n(-c3ccccc3)n2)n1	none (no result: Rev-RRE block, Plk1 PBD FP, EphB4 antag, FAK blocker, PLK1 inh)
O=C(CCl)Nc1ccc(Oc2cnc3ccccc3n2)cc1	none
CCOc1ccc2nc(N3CCC(C(=O)N4CCN(C(=O)c5ccco5)CC4)CC3)sc2c1	none (no result: Rev-RRE block, Plk1 PBD FP, EphB4 antag, FAK blocker, PLK1 inh)

Screening data from PubChem BioAssay.
